The results in this text go back to ChEMBL document CHEMBL4350961, “Discovery of Pyrrolo[3,2- d]pyrimidin-4-one Derivatives as a New Class of Potent and Cell-Active Inhibitors of P300/CBP-Associated Factor Bromodomain” (J Med Chem, 2019).

Active and inactive are the calls of the source. No cut-off for these calls is given here.

Usually ΔTm stands for the shift of the melting midpoint relative to a reference.

The test system of assay [1] is Serine/threonine-protein kinase Nek4 (Homo sapiens), P51957 [P225A]. The assay can be described thus: Inhibition of recombinant full-length human NEK4 P225A mutant at 10 uM using myelin basic protein as substrate measured after 40 mins in presence of [gamma33P]ATP by scintillation counting method.
Assay [2] has as its target ATPase family AAA domain-containing protein 2 (Homo sapiens) (UniProt Q6PL18). Briefly: Binding affinity to human N-terminal His-tagged ATAD2 assessed as change in melting temperature at 10 uM by SYPRO orange dye-based fluorescence assay. A digest of the protocol:
(§1)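 Thermal shift with His-tagged human bromodomain at 2 μM final in 10 mM HEPES pH 7.5, 500 mM NaCl. Compound at 10 μM final with 0.1% DMSO; SYPRO Orange at 1:1000. Equilibrated 3 min at 25 °C, then heated from 25 to 95 °C at 1 °C/min. Melting temperature shift taken from fluorescence; at least duplicate.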

In assay [3] the target is Death-associated protein kinase 3 (Homo sapiens) (UniProt O43293). The assay can be described thus: Inhibition of human ZIPK (1 to 290 residues) using KKLNRTLSFAEPG as substrate measured after 40 mins in presence of [gamma33P]ATP by scintillation counting method.
For assay [4], the system named is Hepatocyte growth factor receptor (Homo sapiens), P08581 [Y1230H]. The assay can be described thus: Inhibition of recombinant human MET A1209G/V1290L/Y1248H mutant (974 to end residues) at 10 uM using KKKGQEEEYVFIE as substrate measured after 40 mins in presence of [gamma33P]ATP by scintillation counting method.
Assay [5] deals with Macrophage-stimulating protein receptor (Homo sapiens) (UniProt Q04912). Briefly: Inhibition of human Ron (983 to end residues) using GGMEDIYFEFMGGKKK as substrate measured after 40 mins in presence of [gamma33P]ATP by scintillation counting method. A digest of the protocol:
(§2)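 Kinase panel of 422 kinases screened by Eurofins KinaseProfiler at a single test-compound concentration of 10 µM.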

The target in assay [6] is Calcium/calmodulin-dependent protein kinase type II subunit delta (Homo sapiens) (UniProt Q13557). Briefly: Inhibition of recombinant full-length human CaMK2delta at 10 uM using calmodulin as substrate measured after 40 mins in presence of [gamma33P]ATP by scintillation counting method.
In assay [7] the target is Macrophage colony-stimulating factor 1 receptor (Homo sapiens) (UniProt P07333). Briefly: Inhibition of recombinant human FMS (538 to end residues) at 10 uM using KKKSPGEYVNIEFG as substrate measured after 40 mins in presence of [gamma33P]ATP by scintillation counting method.
Assay [8] has as its system Hepatocyte growth factor receptor (Homo sapiens), P08581 [D1228H]. The assay can be described thus: Inhibition of recombinant human MET A1209G/V1290L/D1246H mutant (974 to end residues) at 10 uM using KKKGQEEEYVFIE as substrate measured after 40 mins in presence of [gamma33P]ATP by scintillation counting method.
Assay [9] deals with Ephrin type-A receptor 7 (Homo sapiens) (UniProt Q15375). Briefly: Inhibition of recombinant human EphA7 (613 to 909 residues) at 10 uM using KTFCGTPEYLAPEVRREPRILSEEEQEMFRDFDYIADWC as substrate measured after 40 mins in presence of [gamma33P]ATP by scintillation counting method.
For assay [10], the target named is Mitogen-activated protein kinase 1 (Homo sapiens) (UniProt P28482). The assay can be described thus: Inhibition of human MAPK2 at 10 uM. In outline: as §2
Assay [11] relates to Tyrosine-protein kinase ABL1 (Homo sapiens), P00519 [T315I]. Briefly: Inhibition of recombinant human ABL T315I mutant (27 to end residues) at 10 uM using EAIYAAPFAKKK as substrate measured after 40 mins in presence of [gamma33P]ATP by scintillation counting method.
The target of assay [12] is Serine/threonine-protein kinase 32A (Homo sapiens) (UniProt Q8WU08). Briefly: Inhibition of recombinant full-length human STK32A at 10 uM using casein as substrate measured after 120 mins in presence of [gamma33P]ATP by scintillation counting method.
Assay [13] addresses Eukaryotic translation initiation factor 2-alpha kinase 1 (Homo sapiens) (UniProt Q9BQI3). Briefly: Inhibition of recombinant human HRI (140 to end residues) at 10 uM using RSRSRSRSRSRSRSR as substrate measured after 120 mins in presence of [gamma33P]ATP by scintillation counting method.
Assay [14] is filed under the species Mus musculus. The assay can be described thus: Inhibition of recombinant mouse ABL L782P/G784R/W785L/L786V mutant (27 to end residues) at 10 uM using EAIYAAPFAKKK as substrate measured after 40 mins in presence of [gamma33P]ATP by scintillation counting method.
Assay [15] addresses TGF-beta receptor type-2 (Homo sapiens) (UniProt P37173). Briefly: Inhibition of human TGFBR2 (188 to end residues) using myelin basic protein as substrate measured after 120 mins in presence of [gamma33P]ATP by scintillation counting method.
The species named for assay [16] is Homo sapiens. The assay can be described thus: Inhibition of recombinant full-length human PI3K p110alpha/p65alpha (1 to 571 residues) at 10 uM using phosphatidylinositol-4, 5-bisphosphate as substrate measured after 40 mins by HTRF assay.
The subject of assay [17] is Casein kinase I isoform gamma-3 (Homo sapiens), Q9Y6M4 [UNDEFINED MUTATION]. The assay can be described thus: Inhibition of recombinant human CK1gamma3 K91E/R174G/E302D mutant (1 to 330 residues) at 10 uM using KRRRALS(p)VASLPGL as substrate measured after 40 mins in presence of [gamma33P]ATP by scintillation counting method.
Assay [18] has as its target Bromodomain adjacent to zinc finger domain protein 2B (Homo sapiens) (UniProt Q9UIF8). Briefly: Binding affinity to human N-terminal His-tagged BAZ2B assessed as change in melting temperature at 10 uM by SYPRO orange dye-based fluorescence assay. In outline:
as §1

Assay [19] has as its target Phosphorylase b kinase gamma catalytic chain, skeletal muscle/heart isoform (Homo sapiens) (UniProt Q16816). Briefly: Inhibition of recombinant full-length human PhKgamma1 at 10 uM using KKLNRTLSFAEPG as substrate measured after 120 mins in presence of [gamma33P]ATP by scintillation counting method.
Assay [20] has as its target Bromodomain and PHD finger-containing protein 3 (Homo sapiens) (UniProt Q9ULD4). The assay can be described thus: Binding affinity to human N-terminal His-tagged BRPF3 assessed as change in melting temperature at 10 uM by SYPRO orange dye-based fluorescence assay. A digest of the protocol: as §1
Assay [21] relates to Hepatocyte growth factor receptor (Homo sapiens), P08581 [Y1230D]. Briefly: Inhibition of recombinant human MET A1209G/V1290L/Y1248D mutant (974 to end residues) at 10 uM using KKKGQEEEYVFIE as substrate measured after 40 mins in presence of [gamma33P]ATP by scintillation counting method.
Assay [22] has as its target Casein kinase I isoform gamma-2 (Homo sapiens) (UniProt P78368). The assay can be described thus: Inhibition of recombinant human CK1gamma2 (18 to end residues) at 10 uM using KRRRALS(p)VASLPGL as substrate measured after 40 mins in presence of [gamma33P]ATP by scintillation counting method.

Sequence of TGF-beta receptor type-2 (Homo sapiens) (P37173 whole entry, the tested form may be a part): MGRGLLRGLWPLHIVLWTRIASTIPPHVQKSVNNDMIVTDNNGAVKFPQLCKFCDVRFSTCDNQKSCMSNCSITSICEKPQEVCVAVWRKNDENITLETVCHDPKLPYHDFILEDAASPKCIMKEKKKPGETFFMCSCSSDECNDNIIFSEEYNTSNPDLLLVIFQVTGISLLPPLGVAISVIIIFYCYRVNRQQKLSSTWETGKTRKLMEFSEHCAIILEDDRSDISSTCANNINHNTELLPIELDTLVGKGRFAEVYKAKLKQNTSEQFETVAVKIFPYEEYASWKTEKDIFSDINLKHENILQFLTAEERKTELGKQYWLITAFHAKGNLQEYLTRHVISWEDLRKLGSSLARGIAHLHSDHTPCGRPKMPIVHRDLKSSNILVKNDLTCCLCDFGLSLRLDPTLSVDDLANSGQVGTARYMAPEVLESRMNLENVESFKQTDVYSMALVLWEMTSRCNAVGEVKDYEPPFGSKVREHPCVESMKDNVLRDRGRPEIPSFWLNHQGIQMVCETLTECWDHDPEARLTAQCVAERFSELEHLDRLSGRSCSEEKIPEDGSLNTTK
Sequence of Casein kinase I isoform gamma-2 (Homo sapiens) (P78368 whole entry, looked up, canonical isoform): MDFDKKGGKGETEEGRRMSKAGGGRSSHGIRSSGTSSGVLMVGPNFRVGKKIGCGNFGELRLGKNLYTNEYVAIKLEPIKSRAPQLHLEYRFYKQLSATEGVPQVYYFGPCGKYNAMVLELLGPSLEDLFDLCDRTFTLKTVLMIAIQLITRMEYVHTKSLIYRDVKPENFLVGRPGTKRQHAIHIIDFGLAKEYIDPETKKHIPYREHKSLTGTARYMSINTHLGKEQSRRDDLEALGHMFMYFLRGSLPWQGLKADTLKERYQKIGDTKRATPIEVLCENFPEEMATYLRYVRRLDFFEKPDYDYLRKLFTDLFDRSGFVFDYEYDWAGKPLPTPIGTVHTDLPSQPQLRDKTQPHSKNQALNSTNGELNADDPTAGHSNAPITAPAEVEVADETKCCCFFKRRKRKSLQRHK
Sequence of Serine/threonine-protein kinase Nek4 (Homo sapiens), P51957 [P225A] (P51957 whole entry P225A, the tested form may be a part): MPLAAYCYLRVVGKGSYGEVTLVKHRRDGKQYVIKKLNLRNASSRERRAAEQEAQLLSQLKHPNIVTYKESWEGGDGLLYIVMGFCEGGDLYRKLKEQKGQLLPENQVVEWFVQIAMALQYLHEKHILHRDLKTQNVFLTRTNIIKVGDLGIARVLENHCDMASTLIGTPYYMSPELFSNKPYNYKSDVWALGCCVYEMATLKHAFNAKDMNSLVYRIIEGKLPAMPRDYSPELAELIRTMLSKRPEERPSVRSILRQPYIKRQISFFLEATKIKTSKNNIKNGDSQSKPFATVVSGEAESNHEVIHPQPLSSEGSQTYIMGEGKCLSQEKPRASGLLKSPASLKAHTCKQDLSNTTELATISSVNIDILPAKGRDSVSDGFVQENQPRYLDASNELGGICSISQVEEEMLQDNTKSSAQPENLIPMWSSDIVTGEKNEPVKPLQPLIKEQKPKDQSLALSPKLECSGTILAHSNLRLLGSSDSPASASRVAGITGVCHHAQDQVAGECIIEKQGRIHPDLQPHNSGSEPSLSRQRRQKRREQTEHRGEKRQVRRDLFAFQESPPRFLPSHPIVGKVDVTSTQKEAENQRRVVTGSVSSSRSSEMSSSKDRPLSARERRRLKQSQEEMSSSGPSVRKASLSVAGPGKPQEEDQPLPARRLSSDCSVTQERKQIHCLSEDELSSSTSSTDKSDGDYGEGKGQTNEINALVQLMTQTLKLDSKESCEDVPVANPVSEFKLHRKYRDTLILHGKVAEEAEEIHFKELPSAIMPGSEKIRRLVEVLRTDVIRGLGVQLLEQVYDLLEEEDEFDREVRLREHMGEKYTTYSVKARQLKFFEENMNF
Sequence of Macrophage colony-stimulating factor 1 receptor (Homo sapiens) (P07333 whole entry): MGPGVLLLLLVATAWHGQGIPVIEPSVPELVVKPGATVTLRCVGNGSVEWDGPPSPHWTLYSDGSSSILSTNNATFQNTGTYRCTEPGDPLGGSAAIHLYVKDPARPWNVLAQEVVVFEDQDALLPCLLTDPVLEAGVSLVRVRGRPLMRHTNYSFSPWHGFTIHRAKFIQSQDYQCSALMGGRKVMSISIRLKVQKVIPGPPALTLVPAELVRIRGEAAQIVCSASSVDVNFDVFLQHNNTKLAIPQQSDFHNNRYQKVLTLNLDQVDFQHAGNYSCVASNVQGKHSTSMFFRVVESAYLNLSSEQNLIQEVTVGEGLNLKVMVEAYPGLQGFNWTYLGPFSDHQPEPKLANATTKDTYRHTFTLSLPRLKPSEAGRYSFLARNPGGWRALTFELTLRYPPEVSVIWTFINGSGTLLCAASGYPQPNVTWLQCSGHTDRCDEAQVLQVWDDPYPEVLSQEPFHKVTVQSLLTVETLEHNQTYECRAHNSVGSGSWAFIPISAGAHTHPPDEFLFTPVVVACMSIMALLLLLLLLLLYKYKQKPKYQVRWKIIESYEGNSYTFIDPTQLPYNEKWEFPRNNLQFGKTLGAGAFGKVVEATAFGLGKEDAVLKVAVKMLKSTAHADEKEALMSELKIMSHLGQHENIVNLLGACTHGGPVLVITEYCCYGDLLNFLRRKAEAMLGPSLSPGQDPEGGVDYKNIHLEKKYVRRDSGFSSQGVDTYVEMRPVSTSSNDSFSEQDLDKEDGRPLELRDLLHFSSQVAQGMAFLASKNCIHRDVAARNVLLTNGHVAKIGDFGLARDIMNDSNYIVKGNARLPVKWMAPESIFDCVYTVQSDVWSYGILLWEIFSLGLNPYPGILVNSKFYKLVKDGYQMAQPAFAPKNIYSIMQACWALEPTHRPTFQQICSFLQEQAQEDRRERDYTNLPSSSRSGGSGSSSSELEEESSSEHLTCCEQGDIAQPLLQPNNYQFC
Sequence of ATPase family AAA domain-containing protein 2 (Homo sapiens) (Q6PL18 whole entry, the tested form may be a part): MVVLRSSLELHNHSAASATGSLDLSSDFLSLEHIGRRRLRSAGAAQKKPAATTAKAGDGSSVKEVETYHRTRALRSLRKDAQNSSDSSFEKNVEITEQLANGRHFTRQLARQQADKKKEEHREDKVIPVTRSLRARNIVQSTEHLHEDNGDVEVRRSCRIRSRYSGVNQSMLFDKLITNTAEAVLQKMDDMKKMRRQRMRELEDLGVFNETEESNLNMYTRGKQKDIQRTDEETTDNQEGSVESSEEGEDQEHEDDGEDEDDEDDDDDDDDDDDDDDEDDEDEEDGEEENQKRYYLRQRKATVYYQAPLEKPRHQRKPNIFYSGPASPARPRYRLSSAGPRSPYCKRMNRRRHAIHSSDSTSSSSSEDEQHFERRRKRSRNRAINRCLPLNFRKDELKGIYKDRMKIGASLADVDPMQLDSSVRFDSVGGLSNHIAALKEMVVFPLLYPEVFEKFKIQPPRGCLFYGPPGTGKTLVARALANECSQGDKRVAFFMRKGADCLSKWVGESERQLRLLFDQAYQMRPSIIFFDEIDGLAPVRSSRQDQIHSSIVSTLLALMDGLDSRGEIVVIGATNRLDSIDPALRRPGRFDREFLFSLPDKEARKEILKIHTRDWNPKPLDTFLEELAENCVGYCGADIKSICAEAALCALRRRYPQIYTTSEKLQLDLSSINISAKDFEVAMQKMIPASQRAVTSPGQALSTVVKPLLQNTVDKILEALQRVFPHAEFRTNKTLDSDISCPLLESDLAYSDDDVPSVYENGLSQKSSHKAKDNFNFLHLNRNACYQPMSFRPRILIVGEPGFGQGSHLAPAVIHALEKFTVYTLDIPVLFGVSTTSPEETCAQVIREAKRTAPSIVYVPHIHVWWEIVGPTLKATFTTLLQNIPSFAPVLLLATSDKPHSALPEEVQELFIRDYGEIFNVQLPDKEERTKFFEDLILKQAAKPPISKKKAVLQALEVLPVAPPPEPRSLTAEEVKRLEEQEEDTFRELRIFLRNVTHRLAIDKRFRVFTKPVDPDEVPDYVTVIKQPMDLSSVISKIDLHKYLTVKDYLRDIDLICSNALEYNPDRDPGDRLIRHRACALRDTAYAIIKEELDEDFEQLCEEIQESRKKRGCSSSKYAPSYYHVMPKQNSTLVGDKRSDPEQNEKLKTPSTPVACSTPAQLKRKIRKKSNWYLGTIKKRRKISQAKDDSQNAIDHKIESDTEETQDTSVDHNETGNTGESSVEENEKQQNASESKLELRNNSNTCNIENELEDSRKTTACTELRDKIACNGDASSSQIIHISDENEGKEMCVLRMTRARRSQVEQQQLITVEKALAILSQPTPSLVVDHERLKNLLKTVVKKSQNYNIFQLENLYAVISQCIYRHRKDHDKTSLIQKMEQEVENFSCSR
Sequence of Mitogen-activated protein kinase 1 (Homo sapiens) (P28482 whole entry): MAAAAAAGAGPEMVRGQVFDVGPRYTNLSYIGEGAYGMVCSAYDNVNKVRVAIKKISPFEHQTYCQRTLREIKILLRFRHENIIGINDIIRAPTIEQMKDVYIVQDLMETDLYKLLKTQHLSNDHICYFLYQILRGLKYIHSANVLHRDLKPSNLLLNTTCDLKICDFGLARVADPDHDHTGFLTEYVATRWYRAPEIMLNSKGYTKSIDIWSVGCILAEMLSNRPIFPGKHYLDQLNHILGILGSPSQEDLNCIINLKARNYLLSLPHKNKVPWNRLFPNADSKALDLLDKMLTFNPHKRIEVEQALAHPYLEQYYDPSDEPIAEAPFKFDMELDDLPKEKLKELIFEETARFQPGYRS
Sequence of Death-associated protein kinase 3 (Homo sapiens) (O43293 whole entry, looked up, the tested form may be a part): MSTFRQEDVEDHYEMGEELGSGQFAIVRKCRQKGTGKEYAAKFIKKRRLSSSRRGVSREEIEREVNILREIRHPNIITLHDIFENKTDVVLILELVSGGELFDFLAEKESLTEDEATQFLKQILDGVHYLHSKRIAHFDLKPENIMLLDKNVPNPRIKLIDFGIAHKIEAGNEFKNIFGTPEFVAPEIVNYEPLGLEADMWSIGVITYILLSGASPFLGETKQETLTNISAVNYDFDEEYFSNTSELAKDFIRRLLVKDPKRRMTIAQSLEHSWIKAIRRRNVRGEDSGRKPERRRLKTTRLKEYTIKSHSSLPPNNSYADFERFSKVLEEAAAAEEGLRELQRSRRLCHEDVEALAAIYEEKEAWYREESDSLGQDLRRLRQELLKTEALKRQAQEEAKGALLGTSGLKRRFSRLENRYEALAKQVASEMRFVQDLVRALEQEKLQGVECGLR

As to `CN1C[C@H](Nc2nc3cc[nH]c3c(=O)n2C)C[C@H](c2ccc3c(c2)OCCO3)C1`, the inhibition result in assay [1], in [3], in [4], in assay [5], in assay [6] and in [7] was “inactive” throughout. Moreover, the inhibition entry in assay [8], in assay [9], in assay [10], in assay [11], in assay [12] and in [13] was “inactive” throughout. Further, the inhibition entry in assay [14], in [15], in assay [16], in assay [17], in assay [19] and in [21] was “inactive” each time. In assay [22], the inhibition entry was “inactive”. Also, the ΔTm in assay [2] was 0.3 °C; in assay [18], 1.9 °C; in assay [20], 1.7 °C.
